{"source": "paper PMC11244656", "about": "(International journal of pharmaceutics, 2021)", "key": {"[1]": {"system": "artificial CM-like emulsion (Intralipid)", "assay": "CM association assay with artificial CM-like emulsion", "type": "in vitro ADME", "settings": "1.75 μM, TG 1 mg/mL, 37°C, 1 hour, n = 22", "summary_of_the_method": "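Intralipid 20% was diluted in PBS to 1 mg/mL triglyceride. A 2 mL volume was spiked from a 1 mg/mL propylene glycol–ethanol (99:1) stock to give 1.75 μM final. It was stirred at 170 rpm, 37°C, for 1 h. The emulsion was then re-isolated by density gradient ultracentrifugation and drug content measured by HPLC-UV.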"}, "[2]": {"assay": "Pharmacokinetic study in rats", "type": "in vivo", "settings": "male, Sprague Dawley, rat, plasma", "summary_of_the_method": "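Male Sprague Dawley rats (275–300 g) had jugular vein cannulas placed under isoflurane, recovered 2 nights and were fasted up to 16 h. IV bolus was given in propylene glycol–water–ethanol (70:20:10). Oral gavage used the same vehicle or sesame oil. Plasma was sampled to 24 h and assayed by HPLC-UV (263 nm, internal standard, 5–15000 ng/mL). Non-compartmental analysis; n = 5 IV, 3 or 6 oral.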"}, "[3]": {"assay": "Biodistribution study to mesenteric lymph and MLNs in rats", "type": "in vivo", "settings": "rat, oral 5 mg/kg; for levels in MLNs compared to plasma: tmax-1h and tmax"}, "[4]": {"system": "human plasma-derived CM", "assay": "CM association assay with human plasma-derived CM", "type": "in vitro ADME", "settings": "1.75 μM, TG 1 mg/mL, 37°C, 1 hour, n = 9", "summary_of_the_method": "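Chylomicrons came from volunteers on no medicines in the prior week, 3–4 h after a high-fat meal. Blood in K2-EDTA was centrifuged (1,160 g, 15°C, 10 min), then the plasma was ultracentrifuged (268,350 g, 15°C, 35 min). The top CM layer was diluted in PBS to 1 mg/mL TG (enzymatic kit) and held at 4°C ≤24 h. It was spiked to 1.75 μM final, stirred 1 h at 37°C and re-isolated.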"}, "[5]": {"settings": "rats, lipid-free formulation; cited from earlier work"}}}
{"compound": "CCC[C@@]1(CCc2ccccc2)CC(O)=C([C@H](CC)c2cccc(NS(=O)(=O)c3ccc(C(F)(F)F)cn3)c2)C(=O)O1", "note": "[TPV, tipranavir]", "values": [{"measurement": "association with artificial CM-like emulsion (Intralipid)", "setting": "[1]", "value": 31.6, "unit": "%"}, {"measurement": "C0", "setting": "[2]; iv, 1 mg/kg", "value": 17600, "unit": "ng/mL"}, {"measurement": "Vd", "setting": "[2]; iv, 1 mg/kg", "value": "0.903 ± 0.204", "unit": "L/kg"}, {"measurement": "clearance", "setting": "[2]; iv, 1 mg/kg", "value": 4.55, "unit": "mL/min/kg"}, {"measurement": "Tmax", "setting": "[2]; po, 5 mg/kg", "value": 3, "unit": "h"}, {"measurement": "concentration in mesenteric lymph fluid compared to plasma", "setting": "[3]; LCT-based formulation, tmax-1h (2 h) and tmax (3 h)", "value": "three-fold higher"}, {"measurement": "levels in MLNs compared to plasma", "setting": "[3]; LCT-based formulation", "value": "comparable"}, {"measurement": "levels in MLNs compared to plasma", "setting": "[3]; lipid-free formulation", "value": "comparable"}, {"measurement": "association with natural human plasma-derived CM", "setting": "[4]", "value": 66.7, "unit": "%"}, {"measurement": "oral bioavailability", "setting": "[5]", "value": 30, "unit": "%"}]}
